Activity calls are given as the source filed them.
Legend:
Mus musculus [1] = organism: Mus musculus; assay: Narcotic antagonistic potency evaluated in morphine-induced Straub tail phenomenon in mice; assay type: functional, organism-based; settings: read-out: pA2 (converted)
Cavia porcellus [2] = organism: Cavia porcellus; assay: Relative agonist molar potency on the electrically stimulated guinea pig myenteric plexus longitudinal muscle preparation at 10e-6; Inactive; assay type: functional; settings: Muscle tissue
In short: (§1)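 Electrically stimulated guinea pig ileum myenteric plexus–longitudinal muscle, measuring inhibition of twitch. Compounds active at 10⁻⁷ M or below were run in at least three independent preparations. Reversibility was checked with naloxone 2 × 10⁻⁶ M in the bath.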

Mus musculus [3] = assay: Compound was evaluated for antagonist activity only at subagonistic dose levels in mice by mouse hotplate procedure; Inactive at 100 uM/kg; assay type: functional, organism-based
Mus musculus [4] = assay: Compound was tested for narcotic agonist activity in mice by mouse hotplate procedure; Inactive at 100 uM/kg; assay type: functional, organism-based
In short: (§2)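 Male white Swiss-Webster mice, 25–35 g, at least five per dose. Baseline taken as three reaction times 15 min apart. Drug given s.c. in physiological saline. Hot plate read 10, 15 or 30 min after dosing, depending on compound class. Analgesia means postinjection time over double the control, with a 30 s cutoff. ED50 by probit analysis on free-base molar dose.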

Mus musculus [5] = organism: Mus musculus; assay: Narcotic antagonistic potency evaluated by morphine-induced Straub tail phenomenon in mice; assay type: functional, organism-based; settings: read-out: pA2 (converted)
Cavia porcellus [6] = organism: Cavia porcellus; assay: Relative agonist molar potency on the electrically stimulated guinea pig myenteric plexus longitudinal muscle preparation; assay type: functional, Muscle tissue; in short: as §1
Mus musculus [7] = organism: Mus musculus; assay: Compound was tested for narcotic agonist activity in mice by mouse hotplate procedure; assay type: functional; in short: as §2
Mus musculus [8] = assay: Compound was evaluated for antagonist activity only at subagonistic dose levels in mice by mouse hotplate procedure; Inactive at 60 uM/kg; assay type: functional, organism-based
Mus musculus [9] = assay: Compound was tested for narcotic agonist activity in mice by mouse hotplate procedure; Inactive at 60 uM/kg; assay type: functional, organism-based; in short: as §2
Mus musculus [10] = assay: Compound was evaluated for antagonist activity only at subagonistic dose levels in mice by mouse hotplate procedure; Inactive at 15 umol/kg; assay type: functional, organism-based
Mus musculus [11] = assay: Compound was evaluated for antagonist activity only at subagonistic dose levels in mice by mouse hotplate procedure; Inactive at 30 umol/kg; assay type: functional, organism-based
Mus musculus [12] = assay: Compound was tested for narcotic agonist activity in mice by mouse hotplate procedure; Inactive at 55 uM/kg; assay type: functional, organism-based; in short: as §2
Mus musculus [13] = assay: Compound was evaluated for antagonist activity only at subagonistic dose levels in mice by mouse hotplate procedure; Inactive at 17 uM/kg; assay type: functional, organism-based
Mus musculus [14] = organism: Mus musculus; assay: Compound was tested for narcotic agonist activity (effective dose) by mouse hotplate procedure
Mus musculus [15] = assay: Compound was evaluated for antagonist activity only at subagonistic dose levels in mice by mouse hotplate procedure; Inactive at 26 uM/kg; assay type: functional, organism-based
Mus musculus [16] = organism: Mus musculus; assay: Compound was evaluated for antagonist activity only at subagonistic dose levels in mice by mouse hotplate procedure; assay type: functional
Mus musculus [17] = assay: Compound was tested for narcotic agonist activity in mice by mouse hotplate procedure; Inactive at 110 uM/kg; assay type: functional, organism-based; in short: as §2
Mus musculus [18] = organism: Mus musculus; assay: Compound was evaluated for antagonist activity only at subagonistic dose levels by mouse hotplate procedure; assay type: functional
Mus musculus [19] = assay: Compound was evaluated for antagonist activity only at subagonistic dose levels in mice by mouse hotplate procedure; Inactive at 115 uM/kg; assay type: functional, organism-based
Mus musculus [20] = assay: Compound was tested for narcotic agonist activity in mice by mouse hotplate procedure; Inactive at 115 uM/kg; assay type: functional, organism-based; in short: as §2
Mus musculus [21] = assay: Compound was tested for narcotic agonist activity in mice by mouse hotplate procedure; Inactive at 120 uM/kg; assay type: functional, organism-based; in short: as §2
Mus musculus [22] = assay: Compound was evaluated for antagonist activity only at subagonistic dose of 120 uM/kg levels in mice by mouse hotplate procedure; assay type: functional

C=CCN1CC[C@]23c4c5ccc(O)c4O[C@H]2C(=O)CC[C@@]3(O)[C@H]1C5 [NALOXONE]
Kb (Mus musculus [1]): 2.95 nM

CCC[C@H]1CN(C)CC[C@@]1(OC(=O)CC)c1cccc(O)c1
Potency (Cavia porcellus [2]): inactive
AD50 (Mus musculus [3]): inactive
ED50 (Mus musculus [4]): inactive
Kb (Mus musculus [5]): ≥ 1000 nM

C=CC[C@@H]1CN(C)CC[C@@]1(OC(=O)CC)c1ccccc1
Potency (Cavia porcellus [6]): 4.51
Kb (Mus musculus [5]): ≥ 1000 nM
ED50 (Mus musculus [7]): 0.54 µmol/kg

C=CC[C@H]1CN(C)CC[C@@]1(OC(=O)CC)c1cccc(O)c1
Potency (Cavia porcellus [2]): inactive
AD50 (Mus musculus [8]): inactive
ED50 (Mus musculus [9]): inactive
Kb (Mus musculus [5]): ≥ 1000 nM

C=CC[C@@H]1CN(C)CC[C@@]1(OC(=O)CC)c1cccc(OC)c1
Potency (Cavia porcellus [6]): 0.12
AD50 (Mus musculus [10]): inactive
Kb (Mus musculus [5]): ≥ 1000 nM
ED50 (Mus musculus [7]): 34.7 µmol/kg

C=CC[C@H]1CN(CC=C)CC[C@@]1(OC(=O)CC)c1cccc(O)c1
Potency (Cavia porcellus [2]): inactive
AD50 (Mus musculus [11]): inactive
ED50 (Mus musculus [12]): inactive
Kb (Mus musculus [5]): ≥ 1000 nM

CCC(=O)OC1(c2cccc(O)c2)CCN(C)CC1
Potency (Cavia porcellus [6]): 0.011
AD50 (Mus musculus [13]): inactive
Kb (Mus musculus [5]): ≥ 1000 nM
ED50 (Mus musculus [7]): 110 µmol/kg

CN1CC[C@]23c4c5ccc(O)c4O[C@H]2[C@@H](O)C=C[C@H]3[C@H]1C5 [MORPHINE]
ED50 (Mus musculus [14]): 12.4 µmol/kg

C=CC[C@@H]1CN(CC=C)CC[C@@]1(OC(=O)CC)c1cccc(OC)c1
Potency (Cavia porcellus [6]): 0.033
AD50 (Mus musculus [15]): inactive
Kb (Mus musculus [5]): ≥ 1000 nM
Inhibition (Mus musculus [7]): 17%

C=CC[C@@H]1CN(CC=C)CC[C@@]1(OC(=O)CC)c1cccc(O)c1
Potency (Cavia porcellus [2]): inactive
AD50 (Mus musculus [16]): 74.13 µM/kg
ED50 (Mus musculus [17]): inactive
Kb (Mus musculus [5]): ≥ 1000 nM

O=C1CC[C@@]2(O)[C@H]3Cc4ccc(O)c5c4[C@@]2(CCN3CC2CC2)[C@H]1O5 [NALTREXONE]
Kb (Mus musculus [1]): > 1000 nM
AD50 (Mus musculus [18]): 0.031 µM/kg

CCC[C@@H]1CN(C)CC[C@@]1(OC(=O)CC)c1cccc(O)c1
Potency (Cavia porcellus [2]): inactive
AD50 (Mus musculus [3]): inactive
ED50 (Mus musculus [4]): inactive
Kb (Mus musculus [5]): ≥ 1000 nM

C=CC[C@H]1CN(C)CC[C@@]1(OC(=O)CC)c1cccc(OC)c1
Potency (Cavia porcellus [2]): inactive
AD50 (Mus musculus [19]): inactive
ED50 (Mus musculus [20]): inactive
Kb (Mus musculus [5]): ≥ 1000 nM

C=CC[C@@H]1CN(C)CC[C@@]1(OC(=O)CC)c1cccc(O)c1
Potency (Cavia porcellus [2]): inactive
ED50 (Mus musculus [21]): inactive
AD50 (Mus musculus [22]): 12%
Kb (Mus musculus [5]): ≥ 1000 nM
